# Measured values published in ChEMBL document CHEMBL5344414, “Maleimide constrained BAD BH3 domain peptides as BCL-xL Inhibitors: A versatile approach to rapidly identify sites compatible with peptide constraining” (Bioorg Med Chem Lett, 2023).
# Where a SMILES comes first, the peptide text is derived from it.
# Target: BCL2L1/BAD (Homo sapiens, UniProt Q07817)
# Experiment: Inhibition of BAD/His-SUMO tagged BCL-XL (1 to 209 residues; missing 27 to 82 residues) (unknown origin) overexpressed in Escherichia coli BL21 protein-protein interaction by fluorescence anisotropy competition assay
# Summary of the method: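 Final conditions: 200 nM BCL-xL, 50 nM tracer, 20 mM Tris, 150 mM NaCl, pH 7.6, 20 °C, with peptide titrated. Tracer Kd for BCL-xL was determined beforehand by direct titration (6 nM-125 μM protein).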
# BCL2L1/BAD, sequence (Q92934 whole entry, the tested form may be a part): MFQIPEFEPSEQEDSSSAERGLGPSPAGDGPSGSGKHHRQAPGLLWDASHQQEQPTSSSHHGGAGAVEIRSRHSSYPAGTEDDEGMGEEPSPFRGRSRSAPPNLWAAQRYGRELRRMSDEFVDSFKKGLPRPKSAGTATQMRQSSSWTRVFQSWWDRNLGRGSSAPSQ
# BCL2L1/BAD, sequence (Q07817 whole entry, the tested form may be a part): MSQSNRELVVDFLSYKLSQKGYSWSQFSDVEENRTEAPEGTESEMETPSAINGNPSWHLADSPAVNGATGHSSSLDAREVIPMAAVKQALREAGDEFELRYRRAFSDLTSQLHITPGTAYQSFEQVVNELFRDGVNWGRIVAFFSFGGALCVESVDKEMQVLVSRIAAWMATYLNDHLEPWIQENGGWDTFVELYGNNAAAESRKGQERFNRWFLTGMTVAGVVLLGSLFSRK
row,Compound,IC50 [µM]
1,CSCC[C@H](NC(=O)[C@H](CCCNC(=N)N)NC(=O)[C@H](CCCNC(=N)N)NC(=O)[C@H](CC(C)C)NC(=O)[C@H](CS)NC(=O)[C@H](CCCNC(=N)N)NC(=O)CNC(=O)[C@H](Cc1ccc(O)cc1)NC(=O)[C@H](CS)NC(C)=O)C(=O)N[C@@H](CO)C(=O)N[C@@H](CC(=O)O)C(=O)N[C@@H](CCC(=O)O)C(=O)N[C@@H](Cc1ccccc1)C(=O)N[C@H](C(=O)N[C@@H](CC(=O)O)C(=O)N[C@@H](CO)C(=O)N[C@@H](Cc1ccccc1)C(=O)N[C@@H](CCCCN)C(=O)N[C@@H](CCCCN)C(N)=O)C(C)C (Ac-CYGRCLRRMSDEFVDSFKK-NH2),5.1
2,CSCC[C@H](NC(=O)[C@H](CCCNC(=N)N)NC(=O)[C@H](CCCNC(=N)N)NC(=O)[C@H](CC(C)C)NC(=O)[C@H](CCC(=O)O)NC(=O)[C@H](CCCNC(=N)N)NC(=O)CNC(=O)[C@H](Cc1ccc(O)cc1)NC(=O)[C@H](CCCNC(=N)N)NC(C)=O)C(=O)N[C@H]1CS2=S(C[C@@H](C(=O)N[C@@H](CC(=O)O)C(=O)N[C@@H](CO)C(=O)N[C@@H](Cc3ccccc3)C(=O)N[C@@H](CCCCN)C(=O)N[C@@H](CCCCN)C(N)=O)NC(=O)[C@H](Cc3ccccc3)NC(=O)[C@H](CCC(=O)O)NC(=O)[C@H](CC(=O)O)NC1=O)C(=O)NC2=O (stereo partly specified),> 50
3,CSCC[C@H](NC(=O)[C@H](CCCNC(=N)N)NC(=O)[C@@H]1CS2=S(C[C@H](NC(=O)[C@H](Cc3ccc(O)cc3)NC(=O)[C@H](CCCNC(=N)N)NC(C)=O)C(=O)N[C@@H](CCCNC(=N)N)C(=O)N[C@@H](CCC(=O)O)C(=O)N[C@@H](CC(C)C)C(=O)N1)C(=O)NC2=O)C(=O)N[C@@H](CO)C(=O)N[C@@H](CC(=O)O)C(=O)N[C@@H](CCC(=O)O)C(=O)N[C@@H](Cc1ccccc1)C(=O)N[C@H](C(=O)N[C@@H](CC(=O)O)C(=O)N[C@@H](CO)C(=O)N[C@@H](Cc1ccccc1)C(=O)N[C@@H](CCCCN)C(=O)N[C@@H](CCCCN)C(N)=O)C(C)C (stereo partly specified),> 50
4,CSCC[C@H](NC(=O)[C@H](CCCNC(=N)N)NC(=O)[C@H](CCCNC(=N)N)NC(=O)[C@H](CC(C)C)NC(=O)[C@H](CCC(=O)O)NC(=O)[C@H](CCCNC(=N)N)NC(=O)CNC(=O)[C@H](Cc1ccc(O)cc1)NC(=O)[C@H](CCCNC(=N)N)NC(C)=O)C(=O)N[C@@H](CO)C(=O)N[C@@H](CC(=O)O)C(=O)N[C@@H](CS)C(=O)N[C@@H](Cc1ccccc1)C(=O)N[C@H](C(=O)N[C@@H](CC(=O)O)C(=O)N[C@@H](CS)C(=O)N[C@@H](Cc1ccccc1)C(=O)N[C@@H](CCCCN)C(=O)N[C@@H](CCCCN)C(N)=O)C(C)C (Ac-RYGRELRRMSDCFVDCFKK-NH2),4.5
5,CSCC[C@H](NC(=O)[C@H](CCCNC(=N)N)NC(=O)[C@H](CCCNC(=N)N)NC(=O)[C@H](CC(C)C)NC(=O)[C@H](CCC(=O)O)NC(=O)[C@H](CCCNC(=N)N)NC(=O)CNC(=O)[C@H](Cc1ccc(O)cc1)NC(=O)[C@H](CCCNC(=N)N)NC(C)=O)C(=O)N[C@@H](CO)C(=O)N[C@@H](CS)C(=O)N[C@@H](CCC(=O)O)C(=O)N[C@@H](Cc1ccccc1)C(=O)N[C@H](C(=O)N[C@@H](CS)C(=O)N[C@@H](CO)C(=O)N[C@@H](Cc1ccccc1)C(=O)N[C@@H](CCCCN)C(=O)N[C@@H](CCCCN)C(N)=O)C(C)C (Ac-RYGRELRRMSCEFVCSFKK-NH2),> 50
6,CSCC[C@H](NC(=O)[C@H](CCCNC(=N)N)NC(=O)[C@H](CCCNC(=N)N)NC(=O)[C@H](CC(C)C)NC(=O)[C@H](CCC(=O)O)NC(=O)[C@H](CCCNC(=N)N)NC(=O)CNC(=O)[C@H](Cc1ccc(O)cc1)NC(=O)[C@H](CCCNC(=N)N)NC(C)=O)C(=O)N[C@@H](CO)C(=O)N[C@@H](CC(=O)O)C(=O)N[C@H]1CS2=S(C[C@@H](C(=O)N[C@@H](Cc3ccccc3)C(=O)N[C@@H](CCCCN)C(=O)N[C@@H](CCCCN)C(N)=O)NC(=O)[C@H](CC(=O)O)NC(=O)[C@H](C(C)C)NC(=O)[C@H](Cc3ccccc3)NC1=O)C(=O)NC2=O (stereo partly specified),> 50
